Reference: ChEMBL document CHEMBL4270524, “Enhanced antimalarial activity of plasmepsin V inhibitors by modification of the P2 position of PEXEL peptidomimetics” (Eur J Med Chem, 2018)
Calls of active or inactive are those of the source. The calls are words filed in the database; no cut-off is given here. Square brackets hold non-standard residues; d marks the D form. Peptide text beside a SMILES is read from it. * marks the point of attachment. Dip = N[C@H](C(=O)O)C(c1ccccc1)c1ccccc1; Sta = CC(C)C[C@H](N)[C@@H](O)CC(=O)O; Gly(cPent) = N[C@H](C(=O)O)C1CCCC1; Igl = N[C@H](C(=O)O)C1Cc2ccccc2C1; Chg = N[C@H](C(=O)O)C1CCCCC1; NHPhenethyl = c1ccc(CCN*)cc1; Phg = N[C@H](C(=O)O)c1ccccc1; Tle = CC(C)(C)[C@H](N)C(=O)O; Nva = CCC[C@H](N)C(=O)O; Abu = CC[C@H](N)C(=O)O; Cbz = O=C(OCc1ccccc1)*

Key:
[1] = Inhibition of recombinant Plasmodium vivax plasmepsin 5 expressed in High five insect cells using DABCYLRNKRTLAQKQ-E-EDANS as substrate measured after 120 mins by fluorescence assay
How it was run: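 Enzyme purified by anti-FLAG affinity then Superdex 75 gel filtration. Each well held 2.5 ng enzyme and 12 µM (Km) substrate in 25 mM Tris-HCl/25 mM MES pH 6.4 with 0.005% Tween-20 and 1% DMSO final. Ten-point 1-in-3 compound dilutions. Fluorescence read at ex 340/em 495 nm. IC50 from four-parameter fit constrained to 0 and 100%; mean and SD, n=3.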

Plasmodium falciparum = assay: Antiplasmodial activity against ring-stage Plasmodium falciparum 3D7 assessed as reduction in parasite viability after 72 hrs by LDH assay; assay type: functional, organism-based; settings: 3D7, 72 h
How it was run: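 Sorbitol-synchronised early ring-stage parasites grown in RPMI-HEPES with L-glutamine and Albumax II, exposed to ten-point compound titrations in DMSO (≤0.02% final) for 72 h. Parasitemia read by LDH activity (NADH consumption) relative to DMSO control. EC50 from 4-parameter variable-slope sigmoidal fit; means and SD of three independent experiments.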

HepG2 = assay: Cytotoxicity against human HepG2 cells after 48 hrs by CellTiter-Glo assay; assay type: functional, cell-based; settings: HepG2, 48 h
How it was run: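 Cells kept in DMEM with 10% FCS at 37 °C, 5% CO2. 1 × 10^4 cells seeded per well and exposed to a 10-point compound titration for 48 h at 37 °C. Viability normalised to DMSO (100%) and 10 µM bortezomib (0%). EC50 given as mean and SD of three experiments.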

[2] = molecular target: Plasmepsin V (Plasmodium falciparum (isolate 3D7)) (UniProt Q8I6Z5); assay: Inhibition of plasmepsin 5 in Plasmodium falciparum 3D7 co-expressing PfEMP3-GFP infected in human erythrocytes assessed as accumulation of uncleaved PfEMP3-GFP at 1 to 10 uM after 3 hrs by immunoblot analysis; assay type: cell-based
Sequence of Plasmepsin V (Plasmodium falciparum (isolate 3D7)) (Q8I6Z5 whole entry, looked up): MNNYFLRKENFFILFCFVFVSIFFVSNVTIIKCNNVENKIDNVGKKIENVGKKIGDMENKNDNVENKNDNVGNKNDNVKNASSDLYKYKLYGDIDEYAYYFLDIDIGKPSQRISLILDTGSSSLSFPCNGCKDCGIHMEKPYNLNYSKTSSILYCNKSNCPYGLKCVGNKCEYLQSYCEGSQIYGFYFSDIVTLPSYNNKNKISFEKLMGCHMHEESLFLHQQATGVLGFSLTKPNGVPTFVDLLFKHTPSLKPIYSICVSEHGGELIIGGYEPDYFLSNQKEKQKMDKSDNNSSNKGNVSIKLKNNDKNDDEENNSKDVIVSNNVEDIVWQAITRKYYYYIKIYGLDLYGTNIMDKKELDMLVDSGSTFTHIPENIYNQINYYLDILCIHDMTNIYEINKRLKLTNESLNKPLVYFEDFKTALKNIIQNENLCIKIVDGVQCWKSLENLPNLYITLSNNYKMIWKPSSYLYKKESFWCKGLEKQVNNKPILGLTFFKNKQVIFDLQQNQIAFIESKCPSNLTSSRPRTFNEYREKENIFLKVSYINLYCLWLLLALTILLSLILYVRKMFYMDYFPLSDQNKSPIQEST
How it was run: (§1)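 Parasites cultured in O+ erythrocytes at 4% haematocrit in RPMI 1640 with 25 mM HEPES pH 7.4, 0.2% bicarbonate, 0.5% Albumax II under 5% CO2/5% O2 gas at 37 °C. Magnet-purified 24–34 h trophozoites treated 3 h at 37 °C; DMSO vehicle control. Saponin-lysed pellets run on SDS-PAGE and probed with anti-GFP, with HSP70 as loading control. ECL read-out, quantified by densitometry.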

[3] = molecular target: Plasmepsin V (Plasmodium falciparum (isolate 3D7)) (UniProt Q8I6Z5); assay: Inhibition of plasmepsin 5 in Plasmodium falciparum 3D7 co-expressing PfEMP3-GFP infected in human erythrocytes assessed as accumulation of uncleaved PfEMP3-GFP after 3 hrs by immunoblot analysis; assay type: cell-based; how it was run: as §1
[4] = molecular target: Plasmepsin V (Plasmodium falciparum (isolate 3D7)) (UniProt Q8I6Z5); assay: Inhibition of plasmepsin 5 in Plasmodium falciparum 3D7 co-expressing PfEMP3-GFP infected in human erythrocytes assessed as accumulation of uncleaved PfEMP3-GFP at 1 to 20 uM after 3 hrs by immunoblot analysis; assay type: cell-based; how it was run: as §1

SMILES | IC50 [1] | EC50 (Plasmodium falciparum) | EC50 (HepG2) | inhibition [2] | inhibition [3] | inhibition [4]
CC(C)C[C@H](NC(=O)[C@@H](NC(=O)[C@H](CCCNC(=N)N)NS(=O)(=O)Cc1ccccc1)C(C)C)[C@@H](O)CC(=O)NCCc1ccccc1 | 0.123 µM | 4.03 µM | > 40 µM |  |  | 
CC(C)C[C@H](NC(=O)[C@@H](NC(=O)[C@H](CCONC(=N)N)NC(=O)OCc1ccccc1)C(C)C)[C@@H](O)CC(=O)NCCc1ccccc1 | 0.019 µM | 0.43 µM | > 40 µM | Active |  | 
CC(C)C[C@H](NC(=O)[C@@H](NC(=O)[C@H](CCCNC(=N)N)NC(=O)OCc1ccccc1)[C@H](C)c1ccccc1)[C@@H](O)CC(=O)NCCc1ccccc1 | > 10 µM | > 10 µM | 35.4 µM |  |  | 
CCC(CC)[C@H](NC(=O)[C@H](CCCNC(=N)N)NC(=O)OCc1ccccc1)C(=O)N[C@@H](CC(C)C)[C@@H](O)CC(=O)NCCc1ccccc1 | 0.112 µM | 4.11 µM | > 40 µM |  |  | 
CC(C)C[C@H](NC(=O)[C@@H](NC(=O)[C@H](CCCNC(=N)N)NC(=O)OCc1ccccc1)[C@H](O)c1ccccc1)[C@@H](O)CC(=O)NCCc1ccccc1 | 6.56 µM | > 10 µM | > 40 µM |  |  | 
CC(C)C[C@H](NC(=O)[C@@H](NC(=O)[C@H](CCCNC(=N)N)NC(=O)OCc1ccccc1)C(C)(C)O)[C@@H](O)CC(=O)NCCc1ccccc1 | 3.01 µM | > 10 µM | > 40 µM |  |  | 
CC(C)C[C@H](NC(=O)[C@@H](NC(=O)[C@H](CCONC(=N)N)NC(=O)OCc1ccccc1)C1CCCCC1)[C@@H](O)CC(=O)NCCc1ccccc1 | 0.005 µM | 0.09 µM | > 40 µM |  | Active | 
CC(C)C[C@H](NC(=O)[C@@H](NC(=O)[C@H](CCONC(=N)N)NC(=O)OCc1ccccc1)c1ccccc1)[C@@H](O)CC(=O)NCCc1ccccc1 | 0.003 µM | 0.07 µM | > 40 µM |  |  | Active
CC[C@H](C)[C@H](NC(=O)[C@H](CCONC(=N)N)NC(=O)OCc1ccccc1)C(=O)N[C@@H](CC(C)C)[C@@H](O)CC(=O)NCCc1ccccc1 | 0.016 µM | 0.18 µM |  |  |  | 
CC(C)C[C@H](NC(=O)[C@H](C)NC(=O)[C@H](CCCNC(=N)N)NC(=O)OCc1ccccc1)[C@@H](O)CC(=O)NCCc1ccccc1 (Cbz-Arg-Ala-[Sta]-NHPhenethyl) | 7.18 µM | > 10 µM | > 40 µM |  |  | 
CC[C@H](C)[C@H](NC(=O)[C@H](CCCNC(=N)N)NC(=O)OCc1ccccc1)C(=O)N[C@@H](CC(C)C)[C@@H](O)CC(=O)NCCc1ccccc1 (Cbz-Arg-Ile-[Sta]-NHPhenethyl) | 0.026 µM | 1.03 µM |  |  |  | 
CC(C)C[C@H](NC(=O)[C@H](CCCNC(=N)N)NC(=O)OCc1ccccc1)C(=O)N[C@@H](CC(C)C)[C@@H](O)CC(=O)NCCc1ccccc1 (Cbz-Arg-Leu-[Sta]-NHPhenethyl) | 0.165 µM | 5 µM | > 40 µM |  |  | 
CC(C)C[C@H](NC(=O)[C@H](Cc1ccccc1)NC(=O)[C@H](CCCNC(=N)N)NC(=O)OCc1ccccc1)[C@@H](O)CC(=O)NCCc1ccccc1 (Cbz-Arg-Phe-[Sta]-NHPhenethyl) | 3.12 µM | > 10 µM | > 40 µM |  |  | 
CC(C)C[C@H](NC(=O)[C@H](CO)NC(=O)[C@H](CCCNC(=N)N)NC(=O)OCc1ccccc1)[C@@H](O)CC(=O)NCCc1ccccc1 (Cbz-Arg-Ser-[Sta]-NHPhenethyl) | > 10 µM | > 10 µM | > 40 µM |  |  | 
CC(C)C[C@H](NC(=O)[C@@H](NC(=O)[C@H](CCCNC(=N)N)NC(=O)OCc1ccccc1)[C@@H](C)O)[C@@H](O)CC(=O)NCCc1ccccc1 (Cbz-Arg-Thr-[Sta]-NHPhenethyl) | 2.02 µM | > 10 µM | > 40 µM |  |  | 
CC(C)C[C@H](NC(=O)[C@@H](NC(=O)[C@H](CCCNC(=N)N)NC(=O)OCc1ccccc1)C(C)C)[C@@H](O)CC(=O)NCCc1ccccc1 (Cbz-Arg-Val-[Sta]-NHPhenethyl) | 0.116 µM | 3.39 µM | > 40 µM |  |  | 
CC[C@H](NC(=O)[C@H](CCCNC(=N)N)NC(=O)OCc1ccccc1)C(=O)N[C@@H](CC(C)C)[C@@H](O)CC(=O)NCCc1ccccc1 (Cbz-Arg-[Abu]-[Sta]-NHPhenethyl) | 0.507 µM | 3.14 µM | > 40 µM |  |  | 
CC(C)C[C@H](NC(=O)[C@@H](NC(=O)[C@H](CCCNC(=N)N)NC(=O)OCc1ccccc1)C1CCCCC1)[C@@H](O)CC(=O)NCCc1ccccc1 (Cbz-Arg-[Chg]-[Sta]-NHPhenethyl) | 0.029 µM | 1.22 µM | 36.7 µM |  | Active | 
CC(C)C[C@H](NC(=O)[C@@H](NC(=O)[C@H](CCCNC(=N)N)NC(=O)OCc1ccccc1)C(c1ccccc1)c1ccccc1)[C@@H](O)CC(=O)NCCc1ccccc1 (Cbz-Arg-[Dip]-[Sta]-NHPhenethyl) | > 10 µM | > 10 µM | > 40 µM |  |  | 
CC(C)C[C@H](NC(=O)[C@@H](NC(=O)[C@H](CCCNC(=N)N)NC(=O)OCc1ccccc1)C1CCCC1)[C@@H](O)CC(=O)NCCc1ccccc1 (Cbz-Arg-[Gly(cPent)]-[Sta]-NHPhenethyl) | 0.055 µM | 2.73 µM | > 40 µM |  |  | 
CC(C)C[C@H](NC(=O)[C@@H](NC(=O)[C@H](CCCNC(=N)N)NC(=O)OCc1ccccc1)C1Cc2ccccc2C1)[C@@H](O)CC(=O)NCCc1ccccc1 (Cbz-Arg-[Igl]-[Sta]-NHPhenethyl) | 0.661 µM | 6.18 µM | 23.5 µM |  |  | 
CCC[C@H](NC(=O)[C@H](CCCNC(=N)N)NC(=O)OCc1ccccc1)C(=O)N[C@@H](CC(C)C)[C@@H](O)CC(=O)NCCc1ccccc1 (Cbz-Arg-[Nva]-[Sta]-NHPhenethyl) | 0.116 µM | 2.4 µM |  |  |  | 
CC(C)C[C@H](NC(=O)[C@@H](NC(=O)[C@H](CCCNC(=N)N)NC(=O)OCc1ccccc1)c1ccccc1)[C@@H](O)CC(=O)NCCc1ccccc1 (Cbz-Arg-[Phg]-[Sta]-NHPhenethyl) | 0.024 µM | 1.36 µM | > 40 µM |  |  | Active
CC(C)C[C@H](NC(=O)[C@@H](NC(=O)[C@H](CCCNC(=N)N)NC(=O)OCc1ccccc1)C(C)(C)C)[C@@H](O)CC(=O)NCCc1ccccc1 (Cbz-Arg-[Tle]-[Sta]-NHPhenethyl) | 6.7 µM | > 10 µM | > 40 µM |  |  | 
O[C@@H](c1cc(C(F)(F)F)nc2c(C(F)(F)F)cccc12)[C@H]1CCCCN1 [(S,R)-MEFLOQUINE] |  | 0.013 µM | 9.8 µM |  |  | 
CC(C)C[C@H](NC(=O)[C@H](Cc1ccccc1)NC(=O)c1cnccn1)B(O)O [BORTEZOMIB] |  |  | 0.01 µM |  |  | 
CCN(CC)CCCC(C)Nc1ccnc2cc(Cl)ccc12 (centres undefined) [CHLOROQUINE] |  | 0.006 µM | 10.1 µM |  |  | 
